UPR CHOP act: activators of apoptotic CHOP UPR arm, primary screen, cell-based, CHO-CHOP luciferase reporter, luminescence, uHTS. activation, % at 10 µM. actives 0.34% (n = 330,000). UPR activation; percent of tunicamycin response over DMSO baseline;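 active means at 10 µM dose, activation of 40% or more, normalized to positive control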
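Assay system: CHO cells with stable CHOP pathway luciferase reporter; Buffer or medium: F12 plus 10% serum; Times: 16-18 h cell attachment, then 6 h compound exposure, 37 °C; Signal: luciferase luminescence; Read-out basis: percent activation relative to tunicamycin control; Control set: tunicamycin high control, DMSO low control.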
V-ATPase pHluor: regulators of yeast V-ATPase proton pumping, primary screen, pHLuorin cytosolic pH fluorescence. S. cerevisiae. response, % at 10 µM. actives 0.37% (n = 350,000); in the data active means response mostly above about 7.3%, no sharp cut-off; inactive means mostly below about 5.4%; further: actives read high
XBP1 UPR activ: activators of adaptive XBP1 UPR arm, primary screen, cell-based, CHO-XBP1 luciferase reporter, luminescence, uHTS. actives 0.33% (n = 330,000). activation, % at 20 µM. IRE1-XBP1 UPR activation; percent of tunicamycin response, DMSO as zero. AID 463104, 2010;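 active means versus positive control, 20 µM dose yields 30% or more activation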
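Signal: luciferase luminescence; Assay system: CHO-XBP1 luciferase reporter cells; Amount: one thousand reporter cells per well; Dosing: 20 µM single concentration, DMSO 1%; Benchmarks: high control tunicamycin 10 µg/mL final, low control DMSO vehicle only; Schedule: 6 h compound exposure at 37 °C, 5% CO2; Evaluation: percent activation relative to tunicamycin reference.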
CHOP inhibitor: inhibitors of CHOP promoter induction, primary screen, cell-based, unfolded protein response, luciferase reporter. CHO-K1 CHOP-promoter luciferase, tunicamycin-induced, 15-18 h. inhibition, % at 10 µM. actives 3.8% (n = 220,000). AID 2732, 2010;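 active means compounds that reduced the stress-induced luciferase reporter signal by more than about 70% of percent inhibition, limit read from the data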
Tb MetRS inh: T. brucei MetRS inhibitors, primary screen, biochemical, luminescence; methionyl-tRNA synthetase (Trypanosoma brucei brucei); purified T. brucei MetRS, ATP depletion, Kinase-Glo luminescence; inhibition, % at 11.9 µM; actives 0.4% (n = 360,000);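 active means inhibition above a per-plate cutoff of the control wells' mean inhibition plus 3 SD, cut at about 5.5% in these data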
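System: purified T. brucei MetRS enzyme / Detection: Kinase-Glo luciferase luminescence reporting remaining unconsumed ATP / Medium: HEPES buffer with MgCl2, KCl, DTT, spermine, BSA, pyrophosphatase / Replication: singlicate, one well per compound / Evaluation: percent inhibition relative to median high and low control wells / Schedule: 2 h aminoacylation at 25 °C after 15 min preincubation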
A number is an active result; – = inactive; · = not tested or not shown. This is one part of a sample in which hits are shown more often than they occur.

SMILES | UPR CHOP act | V-ATPase pHluor | XBP1 UPR activ | CHOP inhibitor | Tb MetRS inh
O=C1/C(=C/c2cccs2)N=C(c2cccs2)N1Nc1ccccc1 | – | – | – | 94 | –
Cn1ccc2c(/C=C/c3ccc(F)cc3)cc3c(c21)C1CCC3C1 (stereo not drawn) | · | · | · | · | –
Cn1c(=O)c([N+](=O)[O-])c(-n2cnc3ccccc32)c2ccccc21 | – | – | – | 74 | –
COc1ccc(Br)c(Cn2c(C)c(C(=O)NCc3cccc([N+](=O)[O-])c3)sc2=O)c1 | · | · | · | · | –
COC(=O)c1ccc(C(=O)N2CCCC(C)(C(=O)NS(=O)(=O)C3CC3)C2)cc1 (stereo not drawn) | · | · | · | · | –
COc1ccccc1NC(=O)CSc1nnc(COc2ccccc2C)o1 | – | – | – | · | –
O=C1CC(N2CCC(c3nc4ccccc4o3)CC2)C(=O)N1c1ccc(Cl)c(C(F)(F)F)c1 (stereo not drawn) | – | – | – | 86 | –
COCCNC(=O)C1CCCN(C(=O)COc2ccc(C(C)(C)C)cc2)CC1 (stereo not drawn) | · | · | · | · | –
CCCCN(Cc1ccco1)C(=O)C1CCCN(c2ncnc3c2nc2n3CCCCC2)C1 (stereo not drawn) | – | – | – | · | –
Cc1cnc(NC(=O)c2c(O)c3cccc4c3n(c2=O)CCC4)s1 | · | · | · | 75.9 | ·
C/C=C/Cn1c(SCc2ccc(C)cc2)nc2c1c(=O)[nH]c(=O)n2C | – | – | – | 94 | –
CC(=O)c1cccc(NC(=O)CSc2nnc(C(C)N(C)C)n2-c2ccc(F)cc2)c1 (stereo not drawn) | – | – | – | · | –
O=[N+]([O-])c1cnc(Sc2ccncn2)s1 | – | – | – | 106.5 | –
COCCN(C(=O)c1ccc(COc2ccccc2)o1)c1c(N)n(CC(C)C)c(=O)[nH]c1=O | – | – | – | · | –
CCOc1ccc(OCC)c(NS(=O)(=O)c2cccc3nsnc23)c1 | – | – | – | 83 | –
Cc1nnc(NC(=O)c2ccc(Br)o2)s1 | – | – | – | · | –
Cc1ccc(-n2[nH]c(C)c(C=Nc3ccc4[nH]c(=O)[nH]c4c3)c2=O)cc1C | – | – | – | 81 | –
CCOC(=O)c1c(C2COc3ccccc3O2)csc1N (stereo not drawn) | – | – | – | 84 | –
NC(=O)CC(NC(=O)Cc1ccc(Br)cc1)c1ccc(N2CCC(Cc3ccccc3)CC2)c([N+](=O)[O-])c1 (stereo not drawn) | – | – | – | 96 | –
Cc1ccc2c(c1)c1c(n2CC(O)Cn2nc(C)c(Br)c2C)C(=O)CCC1 (stereo not drawn) | – | – | – | 72 | –
C[C@H](CO)N1C[C@H](C)[C@@H](CN(C)S(=O)(=O)c2ccc(F)cc2)Oc2ccc(NC(=O)Nc3ccccc3)cc2C1=O | – | – | – | · | –
OC(COc1ccc(Br)cc1)Cn1ccnc1 (stereo not drawn) | – | – | – | · | –
CC(=O)N1CCN(C(=O)c2cc3c(s2)CCCC3)CC1 | · | 18 | · | · | –
N#CCCn1c(SCC(=O)c2c[nH]c3ccccc23)nc2ccccc21 | – | – | – | – | 5.8
CC1(C(=O)Nc2ccc3c(c2)OCO3)CCN1C(=O)C1CCCCC1 (stereo not drawn) | · | · | · | · | –
SMILES | UPR CHOP act | V-ATPase pHluor | XBP1 UPR activ | CHOP inhibitor | Tb MetRS inh
Cc1ccc(S(=O)(=O)N2CCCCC2)cc1NC(=O)CNC(C)c1ccc(Cl)c(Cl)c1 (stereo not drawn) | – | – | – | · | –
CCOc1ccc2c(=O)c(Oc3ccccc3)c(C)oc2c1 | – | – | – | 76 | –
CCN(CC)C(=O)CN(c1ccc(F)c(Cl)c1)S(C)(=O)=O | – | – | – | 76 | –
CCCCN1C(=O)C(=O)N(CC(=O)N2CCN(c3ccccc3)CC2)C1=O | – | – | – | · | –
CCCCCC1CC(CC(=O)O)C(=O)O1 (stereo not drawn) | – | – | – | – | –
CCC(C)(C)NC(=O)C(c1ccc(C)o1)N(Cc1cccs1)C(=O)Cn1nnc2ccccc21 (stereo not drawn) | – | · | – | 77 | –
COc1ccc(-c2n[nH]c(C)c2-c2ccc(Cl)cc2)c(O)c1 | – | – | – | 92.9 | –
CCC1CCCCN1Cc1nc2c(c(=O)n(C)c(=O)n2C)n1CCCc1ccccc1 (stereo not drawn) | – | – | – | · | –
O=C1C=CC(=Nc2ccc(F)cc2)O1 | · | – | · | · | –
CCOc1ccc(-c2cc(CCCC(=O)NCc3cccnc3)no2)cc1 | – | – | – | 80 | –
Cc1occc1-c1nnc(SCC(=O)Nc2nc(-c3ccccc3)cs2)o1 | – | – | – | 72 | –
Cc1cc(NC(=O)COC(=O)C(Nc2ccc(C(F)(F)F)cc2Cl)C(C)C)no1 (stereo not drawn) | – | – | – | 102 | –
C=CCNc1nnnc2c1sc1nc(N3CCOCC3)c3c(c12)CCCC3 | – | – | – | – | –
COc1ccc2c(CC(=O)OCC(=O)Nc3sc4c(c3C#N)CCC(C)C4)coc2c1 (stereo not drawn) | – | – | – | – | –
COc1cccc(NC(=O)CN(C)C(=O)c2ccc(NC(=O)CC3SC(N4CCCC4)=NC3=O)cc2)c1 (stereo not drawn) | · | – | · | · | –
COC(=O)c1ccc2nc(-c3cccc(N)c3)cn2c1 | – | – | – | 80 | –
COCCNC(=O)c1c(N)n(-c2cccc(C)c2)c2nc3ccccc3nc12 | – | – | – | 77 | –
Cc1ccc(C)c(NC(=O)Cn2cnc3c(oc4ccccc43)c2=O)c1 | – | – | – | 72.0 | –
O=C(CSc1nnc(-c2c[nH]c3ccccc23)o1)N(Cc1ccccc1)c1ccc(F)cc1 | – | – | – | 71.5 | –
CCN(CC(=O)NCc1ccc(F)cc1)C(=O)c1cccc(S(=O)(=O)N(C)c2ccc(OC)cc2)c1 | · | – | · | · | –
COC(=O)C(Nc1nccs1)(OC)C(F)(F)F (stereo not drawn) | – | 17 | – | – | –
O=C(CSc1ccc2nnc(-c3cccnc3)n2n1)N1CCOCC1 | – | – | – | – | –
c1ccc(Cn2nnnc2C(c2cccs2)N2CCCCCC2)cc1 (stereo not drawn) | – | – | – | – | –
Cc1ccc(N2C(=O)/C(=C/c3cccnc3)SC2=S)cc1 | – | – | – | 76 | –
COc1cc2sc(-c3ccccc3OC)c(-c3ccc(OCCN4CCCCC4)cc3)c2cc1OC | – | – | – | · | –
SMILES | UPR CHOP act | V-ATPase pHluor | XBP1 UPR activ | CHOP inhibitor | Tb MetRS inh
COc1cccc(-n2c(SCC(=O)NC3CC3)nc3ccccc3c2=O)c1 | · | – | · | · | –
O=C(NCc1ccco1)c1cccs1 | – | – | – | 76 | –
Cc1ccc(Nc2nc(C3CC3)cs2)cc1 | · | · | · | – | ·
N#C/C(=C\c1ccc(F)cc1)C(=O)Nc1ccccn1 | – | – | – | · | –
Cc1[nH]n(-c2ccccc2)c(=S)c1C=Nc1cccc([N+](=O)[O-])c1 | – | – | – | 79.9 | –
C/C(=N\Nc1nc(Cl)c(Cl)cc1Cl)c1ccc(S(=O)(=O)NCc2ccco2)cc1 | – | – | – | 87 | –
